From ChEMBL document CHEMBL1150223, “Neuroprotective constituents from Hedyotis diffusa” (2001)

How the values were obtained:
Type in all cases: functional
Conditions in all cases: read-out: Activity
[1] = Neuroprotective activity against glutamate-stimulated rat cortical cells assessed as cell viability at 0.1 uM after 1 hr by LDH assay relative to control
Outline: (§1)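 Mixed cortical cultures from 17- to 19-day fetal Sprague-Dawley rats, grown 2 weeks in DMEM/10% FCS, with 5-fluorodeoxyuridine 50 µM from day 3. Cells were washed, given sample in DMSO (0.1% final) for 1 h, then 50 µM glutamate plus sample for 24 h. Medium LDH was read at 450 nm. Viability is relative to glutamate-only and vehicle control; mean ± SEM, three experiments.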

[2] = Neuroprotective activity against glutamate-stimulated rat cortical cells assessed as cell viability at 1 uM after 1 hr by LDH assay relative to control; outline: as §1
[3] = Neuroprotective activity against glutamate-stimulated rat cortical cells assessed as cell viability at 10 uM after 1 hr by LDH assay relative to control; outline: as §1

Row | SMILES | viability at 0.1 µM [1] | viability at 1 µM [2] | viability at 10 µM [3]
1 | O=c1c(O[C@@H]2O[C@H](CO)[C@H](O)[C@H](O)[C@H]2O[C@@H]2O[C@H](CO)[C@@H](O)[C@H](O)[C@H]2O)c(-c2ccc(O)c(O)c2)oc2cc(O)cc(O)c12 | 48.2% | 66% | 54%
2 | COC(=O)C1=CO[C@@H](O[C@@H]2O[C@H](CO)[C@@H](O)[C@H](O)[C@H]2O)[C@@H]2C(CO)=C[C@@H](OC(=O)/C=C\c3ccc(OC)cc3)[C@H]12 | 28.8% | 54.6% | 23.7%
3 | COC(=O)C1=CO[C@@H](O[C@@H]2O[C@H](CO)[C@@H](O)[C@H](O)[C@H]2O)[C@@H]2C(CO)=C[C@@H](OC(=O)/C=C/c3ccc(O)cc3)[C@H]12 | 14.5% | 62.2% | 26.8%
4 | COC(=O)C1=CO[C@@H](O[C@@H]2O[C@H](CO)[C@@H](O)[C@H](O)[C@H]2O)[C@@H]2C(CO)=C[C@@H](OC(=O)/C=C\c3ccc(O)cc3)[C@H]12 | 6.9% | 25.7% | 6.3%
5 | COc1cc(/C=C/C(=O)OC[C@H]2O[C@@H](O[C@H]3[C@H](Oc4c(-c5ccc(O)cc5)oc5cc(O)cc(O)c5c4=O)O[C@H](CO)[C@H](O)[C@@H]3O)[C@H](O)[C@@H](O)[C@@H]2O)ccc1O | 25.2% | 66.9% | 25.2%
6 | COc1cc(/C=C/C(=O)OC[C@H]2O[C@@H](O[C@H]3[C@H](Oc4c(-c5ccc(O)c(O)c5)oc5cc(O)cc(O)c5c4=O)O[C@H](CO)[C@@H](O)[C@@H]3O)[C@H](O)[C@@H](O)[C@@H]2O)ccc1O | 62.9% | 71.5% | 73.7%
7 | COC(=O)C1=CO[C@@H](O[C@@H]2O[C@H](CO)[C@@H](O)[C@H](O)[C@H]2O)[C@@H]2C(CO)=C[C@@H](OC(=O)/C=C/c3ccc(OC)cc3)[C@H]12 | 65.4% | 71.8% | 52.8%
8 | COc1cc(/C=C/C(=O)OC[C@H]2O[C@@H](O[C@H]3[C@H](Oc4c(-c5ccc(O)c(O)c5)oc5cc(O)cc(O)c5c4=O)O[C@H](CO)[C@H](O)[C@@H]3O)[C@H](O)[C@@H](O)[C@@H]2O)ccc1O | 62.7% | 72.9% | 75%
9 | O=c1c(O[C@@H]2O[C@H](CO)[C@H](O)[C@H](O)[C@H]2O[C@@H]2O[C@H](CO)[C@@H](O)[C@H](O)[C@H]2O)c(-c2ccc(O)cc2)oc2cc(O)cc(O)c12 | 4.6% | 27% | 25.2%
